Experimental findings from ChEMBL document CHEMBL1138079 (J Med Chem, 2006) are described below.

Data set [1] has as its system SK-OV-3. The data set is described as follows: Ratio for antiproliferative activity against NTR- SKOV3 cells to NTR+ SKOV3 cells infected with 100 pfu/cell retrovirus after 18 hrs. It counts as functional, Homo sapiens.
Data set [2] is described as follows: (§1) Half life in phosphate buffer at pH 7 at 37 degC assessed as reduction by Escherichia coli nitroreductase by NR assay. The conditions noted are these: buffer. It counts as ADME. Put shortly:
(§2)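 Substrate at 0.2 mM with 1 mM NADH in 10 mM sodium phosphate buffer, pH 7.0, at 37 °C. Reaction started by adding 1.8 µg E. coli nitroreductase; 2 mM cysteine added for one compound. Aliquots taken at intervals, quenched with acetonitrile, frozen, then analysed by HPLC. Half-life calculated from substrate disappearance.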

The test system of data set [3] is SK-OV-3. The data set is described as follows: Ratio for antiproliferative activity against NTR- SKOV3 cells to NTR+ SKOV3 cells after 18 hrs. Format: functional, Homo sapiens. Put shortly:
(§3)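 SKOV3 ovarian carcinoma cells stably transduced with a retroviral NTR vector and selected with 1 mg/mL G418, compared with parental SKOV3. Plated at 20 000 cells/well and allowed to adhere 24 h. Prodrug range given for 18 h, then replaced with drug-free medium. MTT survival read 2 days later. Ratio is NTR⁻/NTR⁺ IC50.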

Data set [4] has as its system V79. Briefly: Ratio for antiproliferative activity against NTR- V79 cells to NTR+ V79 cells after 72 hrs. Format: functional, Cricetulus griseus. Put shortly:
(§4)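 V79 Chinese hamster fibroblasts: NTR⁺ cells stably transfected with a bicistronic NTR/puromycin-resistance vector and kept under puromycin selection; vector-only NTR⁻ controls. Seeded 1000 cells/well, recovered 24 h, then exposed to serially diluted drug for 3 days at 37 °C, initially up to 100 µM. SRB stain read at 570 nm. IC50 interpolated; ratio is NTR⁻/NTR⁺ IC50.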

Data set [5] has as its system V79. The data set is described as follows: Antiproliferative activity against NTR expressing chinese hamster V79 cells after 72 hrs. It counts as functional, cell-based, Cricetulus griseus. The essentials:
as §4

Data set [6] relates to SK-OV-3. The data set is described as follows: Antiproliferative activity against NTR expressing human SKOV3 cells […] after 18 hrs. Format: functional, cell-based.
In data set [7] the test system is SK-OV-3. The data set is described as follows: Antiproliferative activity against NTR expressing human SKOV3 cells after 18 hrs. It counts as functional, cell-based. The essentials: as §3
The subject of data set [8] is V79. Briefly: Antiproliferative activity against chinese hamster V79 cells after 72 hrs. Format: functional, cell-based, Cricetulus griseus. Put shortly:
as §4

Data set [9] concerns SK-OV-3. Briefly: Antiproliferative activity against human SKOV3 cells infected with 100 pfu/cell retrovirus after 18 hrs. It counts as functional, cell-based.
For data set [10], the system named is SK-OV-3. The data set is described as follows: Antiproliferative activity against human SKOV3 cells after 18 hrs. Format: functional, cell-based. Put shortly:
as §3

The test system of data set [11] is V79. The data set is described as follows: Ratio for antiproliferative activity against NTR- V79 cells to NTR+ V79 cells after 1 hr. It counts as functional, cell-based, Cricetulus griseus. The essentials: (§5)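 Same stable NTR⁺ and vector-only NTR⁻ V79 pair, seeded 1000 cells/well and recovered 24 h. Cells exposed to drug for 1 h only, initially up to 100 µM, then given drug-free medium. SRB viability was read 3 days after drug addition. IC50 is the concentration giving 50% of control cell number; ratio is NTR⁻/NTR⁺.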

Data set [12] concerns V79. Briefly: Antiproliferative activity against NTR expressing chinese hamster V79 cells after 1 hr. Format: functional, cell-based, Cricetulus griseus. Put shortly:
as §5

The next data set has as its system nitroreductase. The data set is described as §1. The following applies: Escherichia coli, Escherichia coli nitroreductase in phosphate buffer. It counts as ADME. The essentials: as §2
Data set [13] deals with V79. Briefly: Antiproliferative activity against chinese hamster V79 cells after 1 hr. Format: functional, cell-based. The following applies: Cricetulus griseus, V79, 1 h. The essentials: as §5
The subject of data set [14] is SK-OV-3. The data set is described as follows: Antiproliferative activity against human SKOV3 cells infected with 10 pfu/cell retrovirus after 18 hrs. Format: functional, cell-based. The following applies: SK-OV-3, 18 h.
The test system of data set [15] is SK-OV-3. Briefly: Ratio for antiproliferative activity against NTR- SKOV3 cells to NTR+ SKOV3 cells infected with 10 pfu/cell retrovirus after 18 hrs. It counts as functional, Homo sapiens.

Some results are limits rather than exact numbers.

As for `O=[N+]([O-])c1ccc(C2CCOP(=O)(N(CCCl)CCCl)N2)cc1` (racemic; cis), the Ratio in the data set on SK-OV-3 [1] is greater than 1.9; in the data set on SK-OV-3 [3], greater than 1.9; in the data set on V79 [4], greater than 2.2. For the same compound, the T1/2 in data set [2] was found to be 11.9 min. The 50% inhibitory concentration (IC50) in the data set with V79 [5] (v79) was 45.3 µM; with SK-OV-3 [6] (sk-ov-3) it was 530 µM; in the data set on SK-OV-3 [7] (sk-ov-3), 530 µM.

Regarding `O=[N+]([O-])c1ccc(C2CCNP(=O)(N(CCCl)CCCl)N2)cc1` (racemic; trans), in [2], the T1/2 came out at 4.2 min. For the same compound, the figures for the IC50 with V79 [8] (v79) and with V79 [5] (v79) were greater than 100 µM and 48.3 µM, respectively. In the data set with V79 [4], the Ratio is greater than 2.1.

As to `O=[N+]([O-])c1ccc(C2CCNP(=O)(N(CCCl)CCCl)O2)cc1` (racemic; cis), the half-maximal inhibitory concentration (IC50) in the data set on SK-OV-3 [9] (sk-ov-3) was 680 µM; in the data set on SK-OV-3 [10] (sk-ov-3) it was greater than 930 µM; in the data set with V79 [8] (v79) it was 832 µM; in the data set on V79 [12] (v79) it was 0.34 µM; with V79 [5] (v79), 0.029 µM; with SK-OV-3 [6] (sk-ov-3), 4.7 µM. Moreover, the Ratio in the data set with SK-OV-3 [1] is recorded as 150; in the data set on SK-OV-3 [3] it was greater than 440; with V79 [4], 29000; in the data set on V79 [11] it was greater than 290. Further, the T1/2 in [2] worked out at 5.2 min.

Regarding `O=P1(N(CCCl)CCCl)NC(OO)CCO1` (stereo not given) [PERFOSFAMIDE], the half-maximal inhibitory concentration (IC50) came to 3.1 µM in the data set on V79 [8] (Cricetulus griseus, V79, 72 h) and 2.7 µM with V79 [5] (Cricetulus griseus, V79, 72 h). Besides, the Ratio in the data set on V79 [4] was determined as 1.1.

Consider `O=[N+]([O-])c1ccc(C2CCOP(=O)(N(CCCl)CCCl)N2)cc1` (racemic; trans), for which the IC50 is greater than 1000 µM in the data set on SK-OV-3 [9] (Homo sapiens, SK-OV-3, 18 h); greater than 1000 µM with SK-OV-3 [10] (Homo sapiens, SK-OV-3, 18 h); greater than 100 µM in the data set on V79 [8] (Cricetulus griseus, V79, 72 h); 51.5 µM with V79 [5] (Cricetulus griseus, V79, 72 h); 220 µM in the data set on SK-OV-3 [6] (sk-ov-3); 210 µM in the data set with SK-OV-3 [7] (sk-ov-3). The Ratio in the data set on SK-OV-3 [1] is given as greater than 4.5; with SK-OV-3 [3], greater than 4.8; with V79 [4] it was greater than 1.9. Further, the T1/2 in data set [2] is reported as 2.9 min.

Regarding `O=[N+]([O-])c1ccc(C2CCNP(=O)(N(CCCl)CCCl)N2)cc1` (racemic; cis), the half-life in the data set on nitroreductase was found to be 6.4 min. The IC50 with V79 [8] (Cricetulus griseus, V79, 72 h) worked out at 56.8 µM; with V79 [5] (v79), 4.6 µM. Also, the Ratio in the data set on V79 [4] was determined as 12.

As to `O=[N+]([O-])c1ccc(C2CCNP(=O)(N(CCCl)CCCl)O2)cc1` (racemic; trans), the IC50 is greater than 1000 µM in the data set with SK-OV-3 [9] (Homo sapiens, SK-OV-3, 18 h); 570 µM in the data set on SK-OV-3 [10] (Homo sapiens, SK-OV-3, 18 h); 608 µM with V79 [8] (Cricetulus griseus, V79, 72 h); greater than 100 µM in the data set with V79 [13]; 0.17 µM in the data set with V79 [12] (Cricetulus griseus, V79, 1 h); 0.027 µM with V79 [5] (Cricetulus griseus, V79, 72 h). Moreover, the IC50 with SK-OV-3 [6] (Homo sapiens, SK-OV-3, 18 h) stood at 5 µM; in the data set on SK-OV-3 [7] (Homo sapiens, SK-OV-3, 18 h) it was 2.1 µM. Besides, the Ratio is recorded as greater than 200 in the data set with SK-OV-3 [1], 270 in the data set on SK-OV-3 [3], 23000 in the data set on V79 [4] and greater than 590 in the data set with V79 [11]. Besides, the half-life in the data set with nitroreductase came to 3.9 min.

With `NP(=O)(OCc1ccc([N+](=O)[O-])cc1)N(CCCl)CCCl` (racemic), the half-maximal inhibitory concentration (IC50) with SK-OV-3 [14] was greater than 1000 µM; with SK-OV-3 [9] (Homo sapiens, SK-OV-3, 18 h), greater than 1000 µM; in the data set on SK-OV-3 [10] (Homo sapiens, SK-OV-3, 18 h), greater than 890 µM; in the data set on V79 [8] (Cricetulus griseus, V79, 72 h) it was 67 µM; in the data set on V79 [13], greater than 100 µM; in the data set on V79 [12] (Cricetulus griseus, V79, 1 h), 0.01 µM. The IC50 in the data set on V79 [5] (Cricetulus griseus, V79, 72 h) is 0.0004 µM; in the data set with SK-OV-3 [7] (Homo sapiens, SK-OV-3, 18 h), 0.16 µM. Besides, the Ratio is reported as greater than 830 in the data set on SK-OV-3 [1]; greater than 5600 in the data set on SK-OV-3 [3]; 170000 in the data set with V79 [4]; greater than 10000 with V79 [11]; greater than 160 in the data set with SK-OV-3 [15]. Further, the half-life in the data set on nitroreductase was determined as 2.3 min.

As for `NC(=O)c1cc(N2CC2)c([N+](=O)[O-])cc1[N+](=O)[O-]` [TRETAZICAR], the IC50 in the data set with SK-OV-3 [14] is 625 µM; with SK-OV-3 [9] (Homo sapiens, SK-OV-3, 18 h) it was greater than 1000 µM; in the data set on SK-OV-3 [10] (Homo sapiens, SK-OV-3, 18 h), greater than 790 µM; with V79 [8] (Cricetulus griseus, V79, 72 h) it was 254 µM; in the data set on V79 [13], greater than 100 µM; with V79 [12] (Cricetulus griseus, V79, 1 h) it was 0.31 µM. Moreover, the IC50 with V79 [5] (Cricetulus griseus, V79, 72 h) came out at 0.036 µM; with SK-OV-3 [7] (Homo sapiens, SK-OV-3, 18 h), 2 µM. Besides, the Ratio with SK-OV-3 [1] is reported as greater than 210; in the data set with SK-OV-3 [3], greater than 400; in the data set with V79 [4], 7100; with V79 [11], greater than 320; in the data set on SK-OV-3 [15] it was 12. Moreover, the half-life in the data set on nitroreductase turned out to be 5 min.
